One test concerns Candida tropicalis. Nature of the test: In vitro evaluation of minimum inhibitory concentration against Candida tropicalis 2.11. The following applies: Candida tropicalis; read-out: MIC. Type of test: functional. Put shortly:
(§1)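 Stocks are 800 μg/mL in 50% ethanol. Each plate gets 10 μL of inoculum at 10^5 cfu/mL. Incubation at 25 °C, 48 h for yeasts and 120 h for dermatophytes and molds. Organisms are ATCC strains or clinical isolates.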

The next test relates to Microsporum canis. Nature of the test: In vitro evaluation of minimum inhibitory concentration against Microsporum canis 47. Type of test: functional. The following applies: Microsporum canis; read-out: MIC. The essentials: as §1
Test [1] has as its system Mus sp. Nature of the test: In vivo evaluation of % survival rate after peroral administration on 3rd day at dose 2.5 mg/kg. Type of test: functional. The following applies: Mus sp., po.
The next test has as its system Nannizzia gypsea. The experiment in a line: In vitro evaluation of minimum inhibitory concentration against Microsporum gypseum 22. The following applies: Nannizzia gypsea; read-out: MIC. Type of test: functional. Put shortly:
as §1

The test system of the next test is Trichophyton benhamiae. The experiment in a line: In vitro evaluation of minimum inhibitory concentration against Trichophyton mentagrophytes 23. Particulars: Trichophyton benhamiae; read-out: MIC. It is filed as functional, Arthroderma benhamiae. Put shortly: as §1
Test [2] relates to Candida albicans. The experiment in a line: In vitro evaluation of minimum inhibitory concentration against Candida albicans 76. It is filed as functional. The following applies: Candida albicans; read-out: MIC. Put shortly: as §1
For a further test, the system named is Aspergillus flavus. Nature of the test: In vitro evaluation of minimum inhibitory concentration against Aspergillus flavus 19. Particulars: Aspergillus flavus; read-out: MIC. It is filed as functional. Put shortly: as §1
The test system of a further test is Candida parapsilosis. The experiment in a line: In vitro evaluation of minimum inhibitory concentration against Candida parapsilosis 61. Type of test: functional. The following applies: Lodderomyces parapsilosis; read-out: MIC. The essentials:
as §1

For a further test, the system named is Aspergillus fumigatus. The experiment in a line: In vitro evaluation of minimum inhibitory concentration against Aspergillus fumigatus 33. Type of test: functional. Particulars: Aspergillus fumigatus; read-out: MIC. The essentials:
as §1

In test [3] the test system is Mus sp. Nature of the test: In vivo evaluation of % survival rate after peroral administration on 9th day at dose 2.5 mg/kg. Type of test: functional. Particulars: Mus sp., po.
The subject of a further test is Pichia kudriavzevii. The experiment in a line: In vitro evaluation of minimum inhibitory concentration against Candida krusei 70. Type of test: functional. The following applies: Pichia kudriavzevii; read-out: MIC. The essentials:
as §1

The next test deals with Trichophyton rubrum. The experiment in a line: In vitro evaluation of minimum inhibitory concentration against Trichophyton rubrum 90. Type of test: functional. Particulars: Trichophyton rubrum; read-out: MIC. Put shortly: as §1
Test [4] relates to Candida albicans. Nature of the test: In vivo evaluation of minimum inhibitory concentration against Candida albicans 60. It is filed as functional. The following applies: Candida albicans; read-out: MIC. Put shortly:
(§2)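 Broth macrodilution MIC following NCCLS M27-P, in RPMI-1640 buffered with 0.165 M MOPS. Fluconazole was dissolved in water and other drugs in DMSO. C. parapsilosis ATCC 22019 served as the reference strain in every run. MIC was the lowest concentration giving turbidity at or below the 80% inhibition standard.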

The test system of another test is Kluyveromyces marxianus. The experiment in a line: In vitro evaluation of minimum inhibitory concentration against Candida pseudotropicalis 13. It is filed as functional. The following applies: Kluyveromyces marxianus; read-out: MIC. Put shortly:
as §1

The next test deals with Aspergillus niger. Nature of the test: In vitro evaluation of minimum inhibitory concentration against Aspergillus niger 18. Type of test: functional. The following applies: Aspergillus niger; read-out: MIC. Put shortly:
as §1

In a further test the test system is Nakaseomyces glabratus. Nature of the test: In vitro evaluation of minimum inhibitory concentration against Torulopsis glabrata 78. It is filed as functional. The following applies: Nakaseomyces glabratus; read-out: MIC. Put shortly:
as §1

Test [5] relates to Candida albicans. The experiment in a line: In vivo evaluation of minimum inhibitory concentration against Candida albicans 406. Type of test: functional. Particulars: Candida albicans; read-out: MIC. Put shortly:
as §2

Test [6] has as its system Mus sp. Nature of the test: In vivo evaluation of % survival rate after peroral administration on 5th day at dose 2.5 mg/kg. The following applies: Mus sp., po. It is filed as functional.
Another test has as its system Rhodotorula mucilaginosa. The experiment in a line: In vitro evaluation of minimum inhibitory concentration against Rhodotorula rubra 16. It is filed as functional. The following applies: Rhodotorula mucilaginosa; read-out: MIC. The essentials:
as §1

Test [7] has as its system Meyerozyma guilliermondii. The experiment in a line: In vitro evaluation of minimum inhibitory concentration against Candida guilliermondii 26. It is filed as functional. The following applies: Meyerozyma guilliermondii; read-out: MIC. The essentials: as §1
Test [8] concerns Mus sp. The experiment in a line: In vivo evaluation of % survival rate after peroral administration on 7th day at dose 2.5 mg/kg. Type of test: functional. The following applies: Mus sp., po.
Test [9] has as its system Mus sp. Nature of the test: In vivo evaluation of % survival rate after peroral administration on 9th day at dose 1 mg/kg. Type of test: functional. Particulars: route oral, 1 mg/kg.
Test [10] concerns Mus sp. Nature of the test: In vivo evaluation of % survival rate after peroral administration on 5th day at dose 1 mg/kg. Particulars: Mus sp., po. It is filed as functional.
For test [11], the system named is Mus sp. Nature of the test: In vivo evaluation of % survival rate after peroral administration on 3rd day at dose 1 mg/kg. It is filed as functional. Particulars: Mus sp., po.
The test system of test [12] is Mus sp. Nature of the test: In vivo evaluation of % survival rate after peroral administration on 7th day at dose 1 mg/kg. Type of test: functional. Particulars: route oral, 1 mg/kg.

≈ marks a conversion by molar mass, not a printed value.

In general, MIC refers to the lowest concentration found to suppress growth. Take `C[C@H]1N(C(=O)c2ccc(OCC(F)(F)C(F)F)cc2)CC(=O)O[C@@]1(Cn1cncn1)c1ccc(Cl)cc1Cl` (racemic): the MIC is 80 µg/mL (≈ 139 µM) with Candida tropicalis; > 80 µg/mL in the test on Microsporum canis; 80 µg/mL (≈ 139 µM) in the test with Nannizzia gypsea; > 80 µg/mL in the test with Trichophyton benhamiae; 20 µg/mL (≈ 34.8 µM) in the test with Candida albicans [2]; > 80 µg/mL with Aspergillus flavus. Moreover, the MIC is 20 µg/mL (≈ 34.8 µM) in the test with Candida parapsilosis; > 80 µg/mL in the test with Aspergillus fumigatus; > 80 µg/mL in the test on Pichia kudriavzevii; > 80 µg/mL in the test with Trichophyton rubrum; 2.5 µg/mL (≈ 4.35 µM) in the test on Candida albicans [4]; 10 µg/mL (≈ 17.4 µM) in the test on Kluyveromyces marxianus. The MIC in the test with Aspergillus niger is > 80 µg/mL; in the test with Nakaseomyces glabratus, > 80 µg/mL; in the test with Candida albicans [5], 1.25 µg/mL (≈ 2.17 µM); in the test on Rhodotorula mucilaginosa, 80 µg/mL (≈ 139 µM); in [7] it was 80 µg/mL (≈ 139 µM). The survival at 2.5 mg/kg was 90% in the test with Mus sp. [1], 60% with Mus sp. [3], 90% with Mus sp. [6] and 80% in the test with Mus sp. [8].

Turning to `C[C@H]1N(C(=O)c2ccc(C(F)(F)F)cc2)CC(=O)O[C@@]1(Cn1cncn1)c1ccc(F)cc1F` (racemic), the MIC in the test with Candida tropicalis, in the test with Microsporum canis, in the test with Nannizzia gypsea, in the test with Trichophyton benhamiae, with Candida albicans [2] and with Aspergillus flavus was > 80 µg/mL throughout. For the same compound, the MIC with Candida parapsilosis was > 80 µg/mL; in the test with Aspergillus fumigatus, > 80 µg/mL; with Pichia kudriavzevii, > 80 µg/mL; with Trichophyton rubrum, > 80 µg/mL; in the test with Candida albicans [4], 80 µg/mL (≈ 167 µM); in the test with Kluyveromyces marxianus it was 80 µg/mL (≈ 167 µM). Moreover, the MIC is > 80 µg/mL in the test with Aspergillus niger; > 80 µg/mL in the test on Nakaseomyces glabratus; 40 µg/mL (≈ 83.3 µM) with Candida albicans [5]; > 80 µg/mL in the test on Rhodotorula mucilaginosa; > 80 µg/mL in test [7]. Moreover, the Survival is 0% with Mus sp. [9] and 30% in the test with Mus sp. [12]. The survival at 2.5 mg/kg in the test on Mus sp. [1] worked out at 100%; in the test with Mus sp. [3], 70%; with Mus sp. [6], 100%; in the test on Mus sp. [8] it was 95%. The values for the survival at 1 mg/kg in the test on Mus sp. [10] and with Mus sp. [11] were 85% and 95%, respectively.

Take `C[C@H]1N(C(=O)c2ccc(C(F)(F)F)cc2F)CC(=O)O[C@@]1(Cn1cncn1)c1ccc(F)cc1F` (racemic): the MIC is 80 µg/mL (≈ 161 µM) with Candida tropicalis; > 80 µg/mL in the test on Microsporum canis; > 80 µg/mL with Nannizzia gypsea; > 80 µg/mL with Trichophyton benhamiae; 40 µg/mL (≈ 80.3 µM) in the test on Candida albicans [2]; > 80 µg/mL in the test with Aspergillus flavus. Besides, the MIC is 80 µg/mL (≈ 161 µM) with Candida parapsilosis; > 80 µg/mL with Aspergillus fumigatus; > 80 µg/mL in the test on Pichia kudriavzevii; > 80 µg/mL with Trichophyton rubrum; 20 µg/mL (≈ 40.1 µM) in the test with Candida albicans [4]; 80 µg/mL (≈ 161 µM) with Kluyveromyces marxianus. Also, the MIC in the test on Aspergillus niger is > 80 µg/mL; with Nakaseomyces glabratus it was > 80 µg/mL; with Candida albicans [5] it was 20 µg/mL (≈ 40.1 µM); in the test with Rhodotorula mucilaginosa it was > 80 µg/mL; in [7], > 80 µg/mL. In addition, the survival at 2.5 mg/kg with Mus sp. [1] was 100%; in the test with Mus sp. [3] it was 90%; in the test on Mus sp. [6], 100%; in the test on Mus sp. [8], 100%.

Take `C[C@H]1N(C(=O)c2ccc(OCC(F)(F)C(F)F)cc2)CC(=O)O[C@@]1(Cn1cncn1)c1ccc(F)cc1F` (racemic): the MIC in the test with Candida tropicalis, in the test on Microsporum canis, with Nannizzia gypsea, with Trichophyton benhamiae, with Candida albicans [2] and in the test with Aspergillus flavus was > 80 µg/mL throughout. Besides, the MIC in the test with Candida parapsilosis is 80 µg/mL (≈ 147 µM); with Aspergillus fumigatus, > 80 µg/mL; in the test with Pichia kudriavzevii, > 80 µg/mL; with Trichophyton rubrum, > 80 µg/mL; with Candida albicans [4], 10 µg/mL (≈ 18.4 µM); in the test on Kluyveromyces marxianus, 80 µg/mL (≈ 147 µM). The MIC is > 80 µg/mL in the test with Aspergillus niger; > 80 µg/mL with Nakaseomyces glabratus; 10 µg/mL (≈ 18.4 µM) with Candida albicans [5]; > 80 µg/mL in the test on Rhodotorula mucilaginosa; 80 µg/mL (≈ 147 µM) in test [7]. For the same compound, the survival at 2.5 mg/kg with Mus sp. [1] amounted to 100%; in the test with Mus sp. [3], 70%; in the test on Mus sp. [6], 100%; in the test with Mus sp. [8], 90%.

These data come from ChEMBL document CHEMBL1128448, “Synthesis and antifungal activity of new azole derivatives containing an N-acylmorpholine ring” (1995).
